# Most compounds without a hit are left out; they make up all but 9.8% or so of the library.
# Calpain2 inh: calpain II (pig) inhibition. AID 1236. purified calpain II, fluorogenic peptide substrate, 30 min. inhibition, % at 16 µM. 0.37% of 220,000 active;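 active means inhibition above about 50%, limit read from the data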
# WT yeast gro inh: growth inhibition of WT yeast, mitochondrial fusion screen; mitochondrial fusion phenotypic screen, WT strain; 2.1% of 190,000 active; inhibition, % at 10 µM; in the data active means inhibition above about 58%; tested in S. cerevisiae
# Lmaj promast: Leishmania major promastigote growth inhibition | inhibition, % at 10 µM | 9% of 200,000 active | Leishmania major promastigotes, resazurin fluorescence viability; in the data active means inhibition above about 50%;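 further: promastigotes grown with compound for 44 hours at 28 °C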
# PMI act satM6P: increases human PMI activity with near-saturating mannose 6-phosphate; P34949; coupled PMI enzyme assay, resazurin fluorescence, 20 min; hits give high values; 1 = untreated enzyme, 0 = substrate-free blank; activation factor at 20 µM; 0.34% of 190,000 active;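 active means activation factor of 2 or more at 20 µM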
#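 Material: human phosphomannose isomerase with PGI, G6PDH, diaphorase coupling enzymes; amount: PMI at 15 ng/mL final; also added: Mannose-6-phosphate 1.0 mM (near-saturating) plus 0.22 mM NADP+; incubation: enzyme reaction with compound 20 min at room temperature; signal: resorufin fluorescence (Ex 544/Em 590 nm) from resazurin via diaphorase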
# Rad51 HR inh: blocks human Rad51 in homologous recombination; Q06609; hRad51 DNA strand exchange, fluorescence dequenching; inhibition, % at 10 µM; 0.085% of 200,000 active; AID 1385;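 active means inhibition above 40% at the single screening dose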;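 further: 0% = DMSO control wells and 100% = blanks with heterologous ssDNA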
# Target sequence (Q06609 whole entry, looked up): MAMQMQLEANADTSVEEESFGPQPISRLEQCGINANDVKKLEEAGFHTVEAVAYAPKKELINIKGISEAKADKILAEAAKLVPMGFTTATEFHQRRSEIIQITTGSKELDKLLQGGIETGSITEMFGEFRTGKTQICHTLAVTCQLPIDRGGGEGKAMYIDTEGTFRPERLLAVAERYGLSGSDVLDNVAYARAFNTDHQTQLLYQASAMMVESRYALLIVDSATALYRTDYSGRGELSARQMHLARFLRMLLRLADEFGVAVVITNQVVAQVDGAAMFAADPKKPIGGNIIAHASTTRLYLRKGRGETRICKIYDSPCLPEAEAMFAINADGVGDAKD
#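 material = hRad51 filaments on single-stranded DNA | reagent = Donor/quencher-labelled 47-bp dsDNA substrate | compound = 10 µM final, single point | schedule = strand-exchange reaction 15 min at room temperature | measured by = fluorescein emission 520 nm, excitation 485 nm | read-out basis = % inhibition versus plate control and blank means | benchmarks = plate controls and plate blanks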
# PMI act: phosphomannose isomerase (human) activation; activation factor at 20 µM; purified human PMI, coupled resazurin fluorescence, 20 min; hits give high values; 1 = vehicle control, 0 substrate-free wells; 0.005% of 190,000 active; AID 1214;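 active means activation factor of 2 or more at 20 µM, relative to plate controls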
# An asterisk follows results filed as active; . = not tested or not shown.
SMILES,Calpain2 inh,WT yeast gro inh,Lmaj promast,PMI act satM6P,Rad51 HR inh,PMI act
CC1Cc2ccccc2N1C(=S)NC(=O)c1ccc(Cl)cc1Cl (stereo not drawn),14,60*,-4,1.1,-7,1
CC1(C)CC2CC(C)(CN2C(=O)c2ccc([N+](=O)[O-])cc2[N+](=O)[O-])C1 (stereo not drawn),15,9,52*,1,-97,1.1
COc1cc(C(=O)NC(=S)Nc2nccs2)cc(OC)c1OC,-4,12,0,1,-3,0.9
COc1cc2cc(CN(C(=O)NC3CCCCC3)C3CCCC3)c(=O)[nH]c2cc1OC,-188,10,5,0.9,-3,1
Cc1ccc(-c2nnn(CC(=O)N(c3ccccc3F)C(C(=O)NC3CCCC3)c3ccco3)n2)o1 (stereo not drawn),11,-14,12,0.9,-1,0.9
Nc1c(C(=O)O)ccc2c1C(=O)c1ccccc1C2=O,32,23,-4,0.8,11,1
O=C(N/N=C\c1cccc(OC(=O)c2ccco2)c1)c1ccc2c(c1)OCO2,10,-17,-7,1.1,7,1.1
Cc1ccc(S(=O)(=O)N(C)CC(O)Cn2c3ccccc3c3ccccc32)cc1 (stereo not drawn),16,52,8,0.7,5,0.7
Cc1ccc(Nc2c(N)c(=O)oc3ccccc23)cc1,-3,-14,73*,0.9,5,0.9
O=c1c(Cl)c(N2CCCCC2)cnn1-c1nc2ccccc2[nH]1,36,56,60*,1,1,1
Nc1nnc(CCS(=O)(=O)c2ccc(Br)cc2)s1,-9,-14,0,1,7,1
COc1cc(NC(=O)CSCC(=O)Nc2cc(OC)cc(OC)c2)cc(OC)c1,9,.,.,.,-1,.
C=CCn1cc(C(C)=O)c(=O)[nH]c1=O,-15,-4,0,1,-7,1.1
c1ccc(-n2ncc3c(N4CCN(CCOc5cccc6ccccc56)CC4)ncnc32)cc1,1,21,99*,0.8,-5,0.8
C=CCN(CC=C)CC(O)CN(c1cc([N+](=O)[O-])ccc1OC)S(=O)(=O)c1ccccc1 (stereo not drawn),-3,-22,64*,1,.,1
N=c1c2c(-c3ccccc3)c(-c3ccccc3)oc2ncn1CCN1CCOCC1,-47,-9,16,0.8,2,0.9
CCOC(=O)c1ccccc1NC(=O)c1cn(-c2ccc(OC)cc2)c(=O)c2ccccc12,-9,24,92*,0.8,-2,0.8
CC(C)NC(=O)NC(=O)CSc1nnc(COc2ccccc2F)n1C(C)C1CC2CCC1C2 (stereo not drawn),19,12,51*,0.9,.,0.8
CC(C1CC1)N(Cc1ccccc1)C(=S)Nc1ccccc1Cl (stereo not drawn),24,56,24,1,8,1
CCOc1cc(CNCCc2ccc(S(N)(=O)=O)cc2)cc(Cl)c1OCc1ccccc1,26,12,101*,0.9,1,0.9
CSc1nc(O)c(C(c2cccc([N+](=O)[O-])c2)c2c(O)nc(SC)[nH]c2=O)c(=O)[nH]1,-13,-8,-6,1,-2,1.2
Cc1cc(=O)oc2cc(NC(=O)C3CCCC3)ccc12,-412,3,101*,1,6,1
CC(=O)N1CCC(c2c[nH]c3ccccc23)CC1,-22,.,.,.,7,.
COc1ccc(NC(=O)C(CC(=O)O)C(C)c2ccccc2)cc1 (stereo not drawn),-18,-9,1,1.1,4,1
CCOC(=O)C1(CC2CC2)CCN(S(=O)(=O)/C=C/c2ccccc2)CC1,28,22,4,0.9,0,0.9
SMILES,Calpain2 inh,WT yeast gro inh,Lmaj promast,PMI act satM6P,Rad51 HR inh,PMI act
NC(=O)c1ccc(-n2nnnc2Oc2ccccc2C(=O)N2CCOCC2)cc1,51*,6,6,0.9,.,0.9
O=C(NCC(c1cccnc1)N1CCN(c2ccc(F)cc2)CC1)OCc1ccccc1 (stereo not drawn),6,35,99*,1.1,2,1
Cc1ccc(-c2nc(SCC(=O)Nc3cc(S(=O)(=O)N4CCCCC4)ccc3Cl)n[nH]2)cc1,-73,18,58*,0.9,-4,0.8
CC(NC(=O)c1ccc(F)cc1)c1ccc(F)cc1 (stereo not drawn),15,-14,56*,1,0,1
O=C(/C=C/c1cccc([N+](=O)[O-])c1)Nc1ccc(NC(=O)c2cccs2)cc1,20,4,-2,1.1,-4,0.9
COc1ccc(/C=C\C(=O)CC(O)(c2ccccc2)C(F)(F)F)cc1 (stereo not drawn),-2,25,100*,1,3,0.9
Oc1cc(-n2cccn2)c(O)cc1-n1cccn1,-23,.,.,.,.,.
